The list is not random: actives were taken first. Their share in the collection is about 2.4%.
STEP inh – inhibitors of human striatal-enriched phosphatase STEP | inhibition, % at 20 µM | 0.25% of 360,000 active | P54829 | recombinant STEP, OMFP fluorogenic substrate, fluorescence;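 active = inhibition at 20 µM, scaled per plate between control wells, above about 37%, limit read from the data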
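medium = Bis-Tris buffer pH 6.0, 2.5 mM DTT, 0.005% Tween 20 | test system = STEP (striatal-enriched tyrosine phosphatase) enzyme, cell-free | measure = normalized % inhibition | compound dosing = 20 µM, 1% DMSO | also added = 25 µM OMFP | schedule = reaction 20 min, ambient temperature | measured by = fluorescence read at 480 nm ex / 540 nm em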
Scp-1 inhibitor – Scp-1 (human) phosphatase inhibition | inhibition, % at 20 µM | 0.88% of 340,000 active | Recombinant Scp1, phosphopeptide, malachite green phosphate absorbance;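 active = inhibition above about 50% at 20 µM, limit read from the data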
Target sequence (Q9GZU7 76-261 limits assumed): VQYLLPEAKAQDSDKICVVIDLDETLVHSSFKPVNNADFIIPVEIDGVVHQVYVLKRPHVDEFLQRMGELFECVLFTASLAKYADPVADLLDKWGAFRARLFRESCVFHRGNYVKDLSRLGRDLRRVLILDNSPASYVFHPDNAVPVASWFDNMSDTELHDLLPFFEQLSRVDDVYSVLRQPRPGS
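Test system: SCP-1 phosphatase catalytic domain, residues 76-261 | Compound dosing: One concentration, 20 µM, with 1.0% DMSO | Schedule: 45 min room-temperature reaction, 5 min colour, 30 min stabiliser | Detection: Absorbance at 630 nm | Read-out basis: % inhibition of SCP-1 phosphate liberation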
LMPTP block – blocks human LMPTP phosphatase | P24666 | 0.22% of 360,000 active | inhibition, % at 20 µM | recombinant LMPTP-A, OMFP fluorogenic substrate, fluorescence intensity;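 active = compounds that cut the enzyme signal by at least half of the control window in the single-dose screen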
Target sequence (P24666 whole entry, looked up): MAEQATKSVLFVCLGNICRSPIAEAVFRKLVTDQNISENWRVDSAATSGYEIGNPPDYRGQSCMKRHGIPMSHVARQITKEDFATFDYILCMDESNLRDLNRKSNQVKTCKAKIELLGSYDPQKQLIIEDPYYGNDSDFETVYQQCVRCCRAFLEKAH
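Test system – LMPTP-A enzyme · Amount – LMPTP-A at 0.625 nM final in the reaction · Buffer or medium – Bis-Tris pH 6.0, DTT, detergent · Reagent – OMFP 400 µM · Doses – single 20 µM dose · Schedule – reaction 50 min, room temperature, dark · Detection – fluorescence intensity of OMFP turnover product · Evaluation – percent inhibition versus substrate-only and uninhibited controls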
DNMT1 inh – DNMT1 (human) enzyme inhibition. P26358. AID 588458. 0.83% of 360,000 active. inhibition (reported as % activation of signal), % at 10 µM. DNMT1 molecular beacon, Hinp1I cleavage, fluorescence; in the data active = inhibition above about 50%
SUMO1-SIM PPI – modulators of human SUMO1-mediated protein-protein interactions | P63165 | SUMO1 binding to a labelled peptide, TR-FRET, 1 h | inhibition, % at 20 µM | 0.33% of 360,000 active | AID 602429; in the data active = inhibition above about 37%
Target sequence (P63165 whole entry, looked up): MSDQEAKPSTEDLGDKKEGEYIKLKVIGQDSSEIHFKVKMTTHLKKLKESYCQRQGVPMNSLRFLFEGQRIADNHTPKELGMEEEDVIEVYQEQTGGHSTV
NadD inh – inhibitors of Staphylococcus aureus NadD. purified NadD enzyme, colorimetric absorbance read-out. inhibition, % at 20 µM. 0.78% of 360,000 active. AID 602399; in the data active = inhibition above about 26%
NadD inh conf – confirmation of Staphylococcus aureus NadD inhibitors; shares compounds with NadD inh; purified S. aureus NadD, colorimetric enzyme assay; inhibition, % at 20 µM; 13% of 2,000 active; AID 624309; in the data active = inhibition mostly above about 42%, no sharp cut-off; inactive = mostly below about 42%
Each line names hits and unclear results; the compound was inactive in the other large screens (follow-up assays come after a bar, where shown).

COc1ccc(C(CNC(=O)C(CC(C)C)NS(=O)(=O)c2ccc(C)cc2)N2CCOCC2)cc1 (stereo unspecified)	none
COc1ccc(-c2ccc3c(c2)S(=O)(=O)c2cccc(C(=O)N4CCN(c5c(Cl)cncc5Cl)CC4)c2C3=O)cc1OC	NadD inh 44 | NadD inh conf inactive
c1ccc(-c2ccc(CN3C[C@@H]4C(c5ccccc5)C5(c6cccnc6)CC4(C5)[C@H]3c3ccccc3)cc2)cc1 (stereo partly specified)	NadD inh 52 | NadD inh conf inactive
CCC(=O)c1ccc(NC(C)=O)cc1O	none
Cc1ccccc1NCC(=O)N/N=C/c1c(C)c(C(=O)c2ccc(Cl)cc2)n2ccccc12	none
Cc1c(/C=N/NC(=O)CNc2ccccc2)c2ccccn2c1C(=O)c1ccc(Cl)cc1	NadD inh 35.7 | NadD inh conf inactive
O=C(CNC(=O)COc1ccccc1)NCc1ccccc1F	none
Cc1ccc(-c2nc3cc(C)c(Br)c(C)n3c2Cc2cccc(Cl)c2)cc1	none (no result: STEP inh, Scp-1 inhibitor, DNMT1 inh)
Cc1ccc(-n2c(C)cc(C(=O)CN3CCCCC3)c2C)cc1	none
CC(C)c1cc(N2CCN(C(=O)c3ccco3)CC2)n2c(nc3ccccc32)c1C#N	none
CCOC(=O)Cc1csc(NC(=O)c2sc3nc4c(C)cc(C)cc4cc3c2N)n1	NadD inh 40.4 | NadD inh conf inactive
CN(C)c1ccc(/C=N/NC(=O)c2nnn(-c3nonc3N)c2CN(C)c2ccccc2)cc1	NadD inh 37.4 | NadD inh conf inactive
N#Cc1cccnc1N1CCN(C(=O)c2cccc3c2C(=O)c2ccc(-c4ccc(Cl)c(C(F)(F)F)c4)cc2S3(=O)=O)CC1	NadD inh 35 | NadD inh conf inactive
O=C(NNC(=O)c1cc(-c2ccc(Cl)cc2)nc2ccccc12)c1csc(N2CCOCC2)n1	NadD inh 31.1 | NadD inh conf 37.3
COC(=O)[C@]1(C)N[C@H](CN(C)C(C)=O)[C@@H]2C(=O)N(C)C(=O)[C@@H]21	none
O=C(C1=C[C@@H]2[C@H]3C(=O)N(c4ccc(Cl)cc4)C(=O)[C@H]3[C@@H](C(=O)c3ccc(Cl)cc3)N2C=C1)c1ccccc1	NadD inh 43.4 | NadD inh conf inactive
COc1ccc2nc(-n3c(O)c(C4=c5ccccc5=NC4=O)[nH]c3=S)sc2c1	Scp-1 inhibitor 84.9, NadD inh 51.7 | NadD inh conf inactive
Oc1ccc(C[C@H]2CNC(=S)N2C[C@H]2CCCN2C[C@H](Cc2ccccc2)N2C[C@H](Cc3ccc(O)cc3)N(CCc3ccccc3)C2=S)cc1	NadD inh 46 (no result: Scp-1 inhibitor) | NadD inh conf inactive
CCOc1ccc(/C=C2\SC(=O)N(c3ccc(O)cc3)C2=O)cc1OC	none (no result: STEP inh, LMPTP block, DNMT1 inh, SUMO1-SIM PPI, NadD inh)
N#C/C(=C\c1ccc(Oc2ccc(C(F)(F)F)cc2[N+](=O)[O-])cc1)c1nc2ccccc2[nH]1	NadD inh 40.4 | NadD inh conf inactive
CCCN(C(=O)COc1ccc(C(C)=O)cc1OC)C1CCS(=O)(=O)C1 (stereo unspecified)	none
CCCC[C@@H]1Cc2[nH][nH]c(=O)c2[C@H](c2ccc(C(C)C)cc2)O1	NadD inh 38.1 (no result: STEP inh, Scp-1 inhibitor, DNMT1 inh) | NadD inh conf inactive
COc1ccc(-c2nc3c(c(SCC(=O)Nc4cccc(O)c4)n2)Cc2c(CO)cnc(C)c2O3)cc1	NadD inh 50 | NadD inh conf inactive
COc1cccc(/C=N/NC(=O)C(=O)N/N=C/c2cccc(OC)c2O)c1O	none
CCOc1ccccc1NC(=O)C(OC(=O)c1ccc(NC(=O)CC#N)cc1)c1ccccc1 (stereo unspecified)	NadD inh 28 | NadD inh conf inactive
O=C(NNC(=O)c1cc(-c2ccc(Br)cc2)nc2ccccc12)c1csc(N2CCOCC2)n1	NadD inh 31.2 | NadD inh conf inactive
COc1ccc(OC[C@@H](O)CNC(=O)c2cccc3c2C(=O)c2ccc(-c4ccc(F)cc4OCc4ccccc4)cc2S3(=O)=O)cc1	NadD inh 34.8 | NadD inh conf inactive
Cc1nc(CN2CCN(Cc3nc(C(c4ccccc4)c4ccccc4)no3)CC2)cs1	none
CCc1nnc(NC(=O)C2c3ccccc3Oc3ccccc32)s1	none
N#Cc1cccnc1N1CCN(C(=O)c2cccc3c2C(=O)c2ccc(Cl)cc2S3(=O)=O)CC1	none
Cc1cc2cc(CN(Cc3cccs3)C(c3nnnn3C(C)(C)C)C(C)C)c3nnnn3c2cc1C (stereo unspecified)	NadD inh 30.9 | NadD inh conf inactive
COc1ccc2c(c1)c[n+](C)c1c3cc(OC)c(OC)cc3ccc21	none (no result: STEP inh, Scp-1 inhibitor, DNMT1 inh)
O=C(NC(C(=O)c1ccccc1)n1c(=O)cc[nH]c1=S)c1ccccc1 (stereo unspecified)	none
COCCN1C(=O)Cc2c1nc(N)c1c(N)nc(N3CCN(c4ccc(F)cc4)CC3)c(C#N)c21	NadD inh 37.3 | NadD inh conf inactive
CCN(CC)c1ccc(/C=N/NC(=O)c2nnn(-c3nonc3N)c2-c2ccc(C)cc2)cc1	NadD inh 47.1 | NadD inh conf inactive
O=C(O)C(CCC(C(=O)O)c1ccccc1)c1ccccc1 (stereo unspecified)	none
Cc1nc2cc(-c3ccc(F)cc3)[nH]n2c(=O)c1C	none
C(=N\Nc1ccccc1)/c1nc2ccccc2s1	none
NCCCC[C@@H]1NC(=O)c2cc([N+](=O)[O-])cc(I)c2SC[C@@H](C(N)=O)NC(=O)[C@H](Cc2ccc(O)cc2)NC1=O	NadD inh 42 | NadD inh conf inactive
Nc1nc2c(Br)ccc(Br)c2cc1C(=O)NCc1cccc2ccccc12	NadD inh 41 (no result: STEP inh, Scp-1 inhibitor, DNMT1 inh) | NadD inh conf inactive

Compound activity deposited in PubChem BioAssay by Sanford-Burnham Center for Chemical Genomics.
